How the values were obtained:
[1] = biological target: T1, 5-hydroxytryptamine receptor 1A (Rattus norvegicus, UniProt P19327); assay: Ability to bind to central serotonin 5-hydroxytryptamine 1A receptor in vitro in hippocampus of the rat brain using [3H]8-OH-DPAT radioligand; assay type: tissue-based
T1 sequence (P19327 whole entry): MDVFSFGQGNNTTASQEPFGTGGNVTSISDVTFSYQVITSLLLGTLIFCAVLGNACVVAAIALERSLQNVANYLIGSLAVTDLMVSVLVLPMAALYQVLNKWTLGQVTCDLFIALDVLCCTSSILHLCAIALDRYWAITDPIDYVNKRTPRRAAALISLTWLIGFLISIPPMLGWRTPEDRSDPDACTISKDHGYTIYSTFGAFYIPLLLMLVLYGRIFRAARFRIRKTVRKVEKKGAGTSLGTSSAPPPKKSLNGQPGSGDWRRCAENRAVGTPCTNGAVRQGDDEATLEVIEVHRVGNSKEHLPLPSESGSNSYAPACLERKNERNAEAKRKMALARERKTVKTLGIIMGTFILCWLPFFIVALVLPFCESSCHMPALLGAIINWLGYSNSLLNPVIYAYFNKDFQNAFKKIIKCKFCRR
Method in brief: (§1)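 Competition binding in rat brain tissue: hippocampus with [3H]-8-OH-DPAT (5-HT1A); cortex with [3H]-ketanserin (5-HT2A) or [3H]-prazosin (α1). Ki from at least three experiments using 10–14 concentrations (10⁻¹⁰–10⁻⁵ M), each in triplicate.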

[2] = biological target: 5-hydroxytryptamine receptor 2A (Rattus norvegicus, UniProt P14842); assay: Ability to bind to central serotonin 5-hydroxytryptamine 2A receptor in vitro in cortex of the rat brain using [3H]ketanserin radioligand; assay type: tissue-based; method in brief: as §1
Sequence of 5-hydroxytryptamine receptor 2A (P14842 whole entry): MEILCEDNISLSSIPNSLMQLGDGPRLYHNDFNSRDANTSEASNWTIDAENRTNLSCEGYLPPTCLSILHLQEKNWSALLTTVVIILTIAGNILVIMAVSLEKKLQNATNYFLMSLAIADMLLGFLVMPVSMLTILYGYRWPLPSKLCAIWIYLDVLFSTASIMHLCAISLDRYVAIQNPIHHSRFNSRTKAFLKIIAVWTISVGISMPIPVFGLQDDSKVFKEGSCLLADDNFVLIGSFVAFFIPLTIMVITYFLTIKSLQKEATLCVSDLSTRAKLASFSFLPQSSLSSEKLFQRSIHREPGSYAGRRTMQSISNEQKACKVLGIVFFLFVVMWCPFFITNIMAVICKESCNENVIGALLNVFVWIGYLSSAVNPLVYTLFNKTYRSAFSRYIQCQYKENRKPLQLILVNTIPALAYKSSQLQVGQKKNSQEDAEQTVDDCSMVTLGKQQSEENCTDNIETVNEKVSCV

[3] = biological target: T2, Adrenergic receptor alpha-1 (Rattus norvegicus, UniProt P15823+P23944+P43140); assay: Ability to bind to alpha-1 adrenergic receptor in vitro in cortex of the rat brain using [3H]prazosin radioligand; assay type: tissue-based; method in brief: as §1
T2 sequence (P15823 whole entry): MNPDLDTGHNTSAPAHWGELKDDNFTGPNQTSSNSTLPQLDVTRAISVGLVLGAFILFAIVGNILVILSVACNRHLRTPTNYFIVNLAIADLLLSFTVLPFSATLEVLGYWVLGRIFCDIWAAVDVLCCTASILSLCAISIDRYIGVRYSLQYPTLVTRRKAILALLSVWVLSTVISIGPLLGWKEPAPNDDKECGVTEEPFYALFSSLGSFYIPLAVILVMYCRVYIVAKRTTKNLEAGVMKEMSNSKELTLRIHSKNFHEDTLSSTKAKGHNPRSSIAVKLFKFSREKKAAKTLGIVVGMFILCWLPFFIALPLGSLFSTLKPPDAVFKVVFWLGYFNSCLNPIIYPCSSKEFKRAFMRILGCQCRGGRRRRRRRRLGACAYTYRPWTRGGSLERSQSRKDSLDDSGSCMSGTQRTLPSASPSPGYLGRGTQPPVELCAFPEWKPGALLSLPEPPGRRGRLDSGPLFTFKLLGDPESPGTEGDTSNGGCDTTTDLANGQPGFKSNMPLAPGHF
T2 sequence (P23944 whole entry): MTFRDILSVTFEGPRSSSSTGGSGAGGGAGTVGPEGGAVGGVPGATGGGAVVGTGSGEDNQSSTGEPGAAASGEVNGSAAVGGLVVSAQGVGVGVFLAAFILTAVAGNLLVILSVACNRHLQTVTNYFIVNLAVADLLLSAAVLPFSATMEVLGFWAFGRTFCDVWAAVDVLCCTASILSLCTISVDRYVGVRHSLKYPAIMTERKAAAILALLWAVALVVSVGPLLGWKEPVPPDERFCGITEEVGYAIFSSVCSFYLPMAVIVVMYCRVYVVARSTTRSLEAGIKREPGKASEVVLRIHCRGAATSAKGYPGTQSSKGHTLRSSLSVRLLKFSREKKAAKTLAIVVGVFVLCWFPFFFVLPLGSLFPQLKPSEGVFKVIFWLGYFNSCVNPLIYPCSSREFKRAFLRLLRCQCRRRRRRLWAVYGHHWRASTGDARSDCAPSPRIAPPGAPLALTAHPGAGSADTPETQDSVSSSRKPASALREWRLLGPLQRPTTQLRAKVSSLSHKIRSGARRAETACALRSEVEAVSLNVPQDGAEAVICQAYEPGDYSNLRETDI
T2 sequence (P43140 whole entry): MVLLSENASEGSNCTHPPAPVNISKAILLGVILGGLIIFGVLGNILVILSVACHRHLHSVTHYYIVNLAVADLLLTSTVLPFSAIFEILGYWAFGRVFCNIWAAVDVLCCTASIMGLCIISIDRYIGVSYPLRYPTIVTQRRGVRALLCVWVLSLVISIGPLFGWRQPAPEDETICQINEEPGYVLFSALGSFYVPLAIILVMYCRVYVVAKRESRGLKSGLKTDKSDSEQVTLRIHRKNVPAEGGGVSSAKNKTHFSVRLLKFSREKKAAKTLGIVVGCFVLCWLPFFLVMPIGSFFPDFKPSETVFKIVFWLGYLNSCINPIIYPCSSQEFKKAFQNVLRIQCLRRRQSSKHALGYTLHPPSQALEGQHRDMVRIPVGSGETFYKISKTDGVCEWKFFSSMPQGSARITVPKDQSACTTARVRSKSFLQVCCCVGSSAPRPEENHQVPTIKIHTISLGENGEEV

D(2) dopamine receptor = D(2) dopamine receptor (Rattus norvegicus, UniProt P61169); assay: Ability to bind to Dopamine receptor D2 in vitro in rat sriatal membranes using [3H]spiperone radioligand; assay type: cell membranes
Sequence of D(2) dopamine receptor (P61169 whole entry): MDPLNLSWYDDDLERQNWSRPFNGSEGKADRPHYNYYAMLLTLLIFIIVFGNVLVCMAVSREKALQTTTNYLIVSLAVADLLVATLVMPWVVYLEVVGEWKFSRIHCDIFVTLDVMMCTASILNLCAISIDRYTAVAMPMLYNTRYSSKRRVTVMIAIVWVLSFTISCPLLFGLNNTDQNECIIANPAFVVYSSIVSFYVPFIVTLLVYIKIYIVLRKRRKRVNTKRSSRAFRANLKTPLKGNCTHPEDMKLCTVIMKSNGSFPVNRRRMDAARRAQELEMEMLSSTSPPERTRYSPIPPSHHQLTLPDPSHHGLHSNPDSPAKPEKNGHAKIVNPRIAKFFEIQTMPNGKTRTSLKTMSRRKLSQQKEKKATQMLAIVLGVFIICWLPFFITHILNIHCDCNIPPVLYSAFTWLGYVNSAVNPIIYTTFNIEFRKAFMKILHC
Method in brief: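 Rat striatal membranes with [3H]spiperone; ketanserin 50 nM in buffer to block 5-HT2A binding; nonspecific binding with (±)-butaclamol 5 μM; 50 mM potassium phosphate pH 7.4; 37 °C, 30 min; vacuum filtration onto glass fiber, scintillation counting. Ki via Cheng-Prusoff from ≥3 experiments, 10 concentrations in triplicate.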

[4] = biological target: 5-hydroxytryptamine receptor 2A (Mus musculus) (UniProt P35363); assay: The ability to antagonize head twitches in mice, observed after administration of (+/-)- DOI, was used to evaluate 5-HT2A receptor antagonistic property; Antagonist; assay type: functional, organism-based; details: filed as antagonist
Sequence of 5-hydroxytryptamine receptor 2A (Mus musculus) (P35363 whole entry): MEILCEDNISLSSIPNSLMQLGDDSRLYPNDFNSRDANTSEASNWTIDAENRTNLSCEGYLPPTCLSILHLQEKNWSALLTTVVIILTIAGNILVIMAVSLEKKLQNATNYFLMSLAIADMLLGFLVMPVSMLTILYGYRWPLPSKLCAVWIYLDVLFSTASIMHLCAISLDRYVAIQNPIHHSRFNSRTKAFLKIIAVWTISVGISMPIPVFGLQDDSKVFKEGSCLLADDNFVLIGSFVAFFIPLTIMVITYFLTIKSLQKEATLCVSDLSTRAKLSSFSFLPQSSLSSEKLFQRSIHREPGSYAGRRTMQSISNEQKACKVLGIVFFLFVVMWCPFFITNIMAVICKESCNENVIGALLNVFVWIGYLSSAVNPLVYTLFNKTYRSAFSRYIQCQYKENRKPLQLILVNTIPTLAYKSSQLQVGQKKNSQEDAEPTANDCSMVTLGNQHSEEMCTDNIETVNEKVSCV
Method in brief: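 Male Albino Swiss mice habituated 20 min in glass cages; compounds ip (1% Tween 80) 60 min before (±)-DOI 2.5 mg/kg; head twitches counted for 20 min after DOI. ID50 by Litchfield-Wilcoxon.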

[5] = biological target: T3, 5-hydroxytryptamine receptor 1A (Mus musculus) (UniProt Q64264); assay: The hypothermia produced in mice was regarded as a measure of presynaptic 5-HT1A receptor agonistic activity; Agonist; assay type: functional; details: filed as agonist
T3 sequence (whole entry): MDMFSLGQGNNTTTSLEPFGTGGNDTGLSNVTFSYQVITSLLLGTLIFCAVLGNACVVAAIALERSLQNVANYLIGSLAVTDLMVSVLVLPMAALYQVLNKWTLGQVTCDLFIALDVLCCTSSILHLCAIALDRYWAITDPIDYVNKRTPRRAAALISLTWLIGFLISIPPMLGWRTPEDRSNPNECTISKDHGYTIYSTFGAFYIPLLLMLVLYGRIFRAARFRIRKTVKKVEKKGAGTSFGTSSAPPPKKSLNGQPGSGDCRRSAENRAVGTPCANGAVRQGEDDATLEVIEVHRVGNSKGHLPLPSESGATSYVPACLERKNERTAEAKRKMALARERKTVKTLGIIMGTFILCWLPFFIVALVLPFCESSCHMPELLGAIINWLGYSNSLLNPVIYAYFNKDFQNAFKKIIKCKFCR

[6] = biological target: 5-hydroxytryptamine receptor 1A (Rattus norvegicus) (UniProt P19327); assay: Ability inhibit symptoms induced by 8-OH-DPAT was regarded as postsynaptic 5-HT1A receptor antagonistic activity; Antagonist; details: filed as antagonist
Mus musculus = species on record: Mus musculus; assay: Ability to inhibit 8-OH-DPAT-induced hypothermia was taken as a measure of presynaptic antagonistic activity; Antagonist; assay type: functional, organism-based; details: filed as antagonist

Structure (SMILES) | Ki [1] | Ki [2] | Ki [3] | Ki (D(2) dopamine receptor) | Functional profile [4] | Functional profile [5] | Functional profile [6] | Functional profile (Mus musculus)
Cn1c(=O)c2c(nc3nc(NCCCN4CCN(c5cccc(Cl)c5)CC4)c(Br)cn32)n(C)c1=O | 49 nM | 85 nM | 46 nM | 264 nM | Antagonist | Agonist | Antagonist | 
COc1ccccc1N1CCN(CCNc2ccn3c(n2)nc2c3c(=O)n(C)c(=O)n2C)CC1 | 1.1 nM | 246 nM | 58 nM | 1330 nM |  |  | Antagonist | Antagonist
Cn1c(=O)c2c(nc3nc(NCCCN4CCN(c5ccccc5)CC4)ccn32)n(C)c1=O | 19 nM | 72 nM | 25 nM | 430 nM | Antagonist |  | Antagonist | Antagonist
COc1ccccc1N1CCN(CCCn2c(=O)ccn3c4c(=O)n(C)c(=O)n(C)c4nc23)CC1 | 10.4 nM | 3880 nM |  |  |  |  |  | 
Cn1c(=O)c2c(nc3nc(NCCN4CCN(c5cccc(Cl)c5)CC4)ccn32)n(C)c1=O | 23 nM | 234 nM | 29 nM | 182 nM |  | Agonist | Antagonist | 
COc1ccccc1N1CCN(CCCN2CCCn3c2nc2c3c(=O)n(C)c(=O)n2C)CC1 | 17.2 nM | 562 nM |  |  |  |  |  | 
Cn1c(=O)c2c(nc3nc(NCCN4CCN(c5cccc(Cl)c5)CC4)c(Br)cn32)n(C)c1=O | 68 nM | 64 nM |  | 165 nM | Antagonist |  | Antagonist | 
Cn1c(=O)c2c(nc3n(CCCN4CCN(c5ccccc5)CC4)c(=O)ccn23)n(C)c1=O | 25 nM | 4680 nM |  |  |  |  |  | 
COc1ccccc1N1CCN(CCCNc2ccn3c(n2)nc2c3c(=O)n(C)c(=O)n2C)CC1 | 34 nM | 835 nM | 33 nM | 1170 nM |  |  | Antagonist | 
Cn1c(=O)c2c(nc3nc(NCCCN4CCN(c5cccc(Cl)c5)CC4)ccn32)n(C)c1=O | 46 nM | 56 nM | 21 nM | 94 nM | Antagonist | Agonist | Antagonist | 
Cn1c(=O)c2c(nc3n2CCCN3CCCCN2CCN(c3ccccc3)CC2)n(C)c1=O | 2.1 nM | 243 nM |  |  |  |  |  | 
Cn1c(=O)c2c(nc3nc(NCCN4CCN(c5ccccc5)CC4)c(Br)cn32)n(C)c1=O | 87 nM | 440 nM |  | 1240 nM |  |  | Antagonist | 
COc1ccccc1N1CCN(CCCNc2nc3nc4c(c(=O)n(C)c(=O)n4C)n3cc2Br)CC1 | 36 nM | 880 nM | 38 nM | 325 nM |  | Agonist | Antagonist | 
COc1ccccc1N1CCN(CCNc2nc3nc4c(c(=O)n(C)c(=O)n4C)n3cc2Br)CC1 | 62 nM | 86 nM | 62 nM | 226 nM |  | Agonist | Antagonist | 

Source: ChEMBL document CHEMBL1137076, “New arylpiperazine 5-HT(1A) receptor ligands containing the pyrimido[2,1-f]purine fragment: synthesis, in vitro, and in vivo pharmacological evaluation” (J Med Chem, 2004)
